ChEMBL document CHEMBL1124458, “Electrophilic derivatives of purines as irreversible inhibitors of A1 adenosine receptors” (J Med Chem, 1989)
One block for each compound: values may come before it.

Experiments:
[1] = target: T1, Adenosine receptor A1 (Bos taurus, UniProt P28190); test: Affinity for Adenosine A1 receptor using [125I]APNEA in calf brain.
T1 sequence (P28190 whole entry): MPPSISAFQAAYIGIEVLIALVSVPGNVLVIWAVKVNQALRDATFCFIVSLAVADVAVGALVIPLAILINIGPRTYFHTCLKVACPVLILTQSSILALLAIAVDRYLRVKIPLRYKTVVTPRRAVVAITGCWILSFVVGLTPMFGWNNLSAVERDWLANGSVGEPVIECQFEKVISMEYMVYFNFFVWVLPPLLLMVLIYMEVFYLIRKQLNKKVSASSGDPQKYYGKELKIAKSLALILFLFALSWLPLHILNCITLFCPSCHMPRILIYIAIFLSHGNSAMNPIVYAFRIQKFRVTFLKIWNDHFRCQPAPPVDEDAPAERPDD
Method in brief: (§1)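 Bovine cerebral cortex membranes were pretreated with adenosine deaminase (0.5 unit/mL, 20 min, 37 °C). Membranes (40 µg) were incubated with 125I-APNEA and competitor for 1 h at 37 °C. Separation was by dilution in cold Tris-HCl/MgCl2/EDTA buffer, pH 8.26, with 0.02% Chaps, then glass-filter filtration and gamma counting. Nonspecific binding was defined with 10⁻⁵ M (R)-PIA.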

[2] = target: T2, Adenosine receptor A1 (Rattus norvegicus) (UniProt P25099); test: Inhibition of [125I]-APNEA binding to adenosine A1 receptor of rat brain at 50 nM
T2 sequence (whole entry): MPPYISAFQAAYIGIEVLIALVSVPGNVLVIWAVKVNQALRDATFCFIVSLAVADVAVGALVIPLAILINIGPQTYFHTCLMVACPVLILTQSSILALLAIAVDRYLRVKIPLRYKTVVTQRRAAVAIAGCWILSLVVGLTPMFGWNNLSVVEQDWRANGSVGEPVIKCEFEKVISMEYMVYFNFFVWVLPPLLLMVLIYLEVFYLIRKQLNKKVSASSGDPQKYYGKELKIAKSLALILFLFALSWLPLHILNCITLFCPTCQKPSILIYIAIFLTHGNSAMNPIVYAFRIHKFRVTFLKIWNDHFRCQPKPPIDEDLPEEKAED
Method in brief: (§2)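 Adenosine deaminase-treated rat cerebral cortex membranes were exposed to the ligand for 45 min at 37 °C. They were washed three times, held in buffer with 10⁻⁴ M IBMX for 18 h at 25 °C, washed and re-treated with deaminase. Residual sites were measured by 125I-APNEA saturation (0.1–2.5 nM) against untreated membranes carried through the same procedure.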

[3] = target: T2, Adenosine receptor A1 (Rattus norvegicus); details: 50 nM
[4] = target: T3, Adenosine receptors; A1 & A2 (Rattus norvegicus) (UniProt P29276+P25099+P30543); test: Relative affinities for Adenosine A2 and Adenosine A1 receptors; assay type: protein assay
[5] = target: T4, Adenosine A2 receptor (Rattus norvegicus, UniProt P29276+P30543); test: Inhibition of [3H]N-ethyladenosine-5'-uronamide binding to Adenosine A2 receptor of rat striatal membrane
[6] = target: T5, Adenosine receptor A1 (Rattus norvegicus, UniProt P25099); test: Affinity for adenosine A1 receptor using [3H]-N6 -(phenylisopropyl)-adenosine (R)-[3H]-PIA in rat brain.; assay type: tissue-based
T5 sequence (P25099 whole entry): T2 sequence (whole entry)
Method in brief: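 Rat cerebral cortex membranes were incubated with 1 nM (R)-[3H]PIA and a range of competitor concentrations. Each point was run in triplicate, in at least three separate experiments.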

[7] = target: T2, Adenosine receptor A1 (Rattus norvegicus); test: Percentage inhibition of [125I]APNEA binding to adenosine A1 receptor from rat brain after 45 min incubation at 500 nM; method in brief: as §2
[8] = target: T5, Adenosine receptor A1; test: Affinity for adenosine A1 receptor using [3H]N6-(phenylisopropyl)adenosine (R)-[3H]-PIA as a radioligand in rat brain.; assay type: tissue-based
[9] = target: T1, Adenosine receptor A1; test: Affinity for Adenosine A1 receptor using [N6-[(3-[125I]-iodo-4-aminophenyl)ethyl]adenosine in calf brain; assay type: tissue-based; method in brief: as §1
[10] = target: T2, Adenosine receptor A1 (Rattus norvegicus); test: Percentage inhibition of [125I]-APNEA binding to adenosine A1 receptor from rat brain after 45 min incubation at 50 nM; method in brief: as §2
[11] = target: T2, Adenosine receptor A1 (Rattus norvegicus); details: 5 nM
[12] = target: T2, Adenosine receptor A1 (Rattus norvegicus); details: 5 nM; remark: listed apart in the source
[13] = target: T3, Adenosine receptors; A1 & A2 (Rattus norvegicus); test: Selectivity ratio between Ki for adenosine A2 and A1 receptors; assay type: protein assay
[14] = target: T2, Adenosine receptor A1 (Rattus norvegicus); test: Percentage inhibition of [125I]-APNEA binding to Adenosine A1 receptor from rat brain after 45 min incubation at 50 nM
Method in brief: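 Rat cerebral cortex membranes pretreated with adenosine deaminase (0.5 unit/mL, 20 min, 37 °C). Incubated with ligand at the stated concentration for 45 min at 37 °C, then washed three times in Tris/MgCl2/EDTA buffer pH 8.26 with 0.02% Chaps. Then 10⁻⁴ M IBMX for 18 h at 25 °C, washed twice and deaminase-treated again. Untreated membranes went through every step as controls.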

[15] = target: T4, Adenosine A2 receptor; test: Inhibitory affinity for Adenosine A2 receptor using [3H]N-ethyladenosine-5'-uronamide; assay type: protein assay

SMILES: CCCn1c(=O)c2nc(-c3ccc(OCC(=O)NCCNC(=O)Cc4ccc(N/C(S)=N/c5ccc(N=C=S)cc5)cc4)cc3)[nH]c2n(CCC)c1=O
inhibition [3]: 20% | Ratio [4]: 26.2 | Ki [5]: 655 nM

SMILES: N#Cc1ccc(N/C(S)=N/CCNC(=O)Cc2ccc(NC(=O)Cc3ccc(Nc4ncnc5c4ncn5C4O[C@H](CO)[C@@H](O)[C@H]4O)cc3)cc2)cc1 (stereo partly drawn)
Ki [6]: 2.66 nM

SMILES: CCCn1c(=O)c2[nH]c(-c3ccc(OCC(=O)NCCNC(=O)CNC(=O)CCCN4C(=O)C=CC4=O)cc3)nc2n(CCC)c1=O
Ki [6]: 23.2 nM

SMILES: O=C(Cc1ccc(NC(=O)Cc2ccc(Nc3ncnc4c3ncn4C3O[C@H](CO)[C@@H](O)[C@H]3O)cc2)cc1)NCC/N=C(\S)Nc1ccc([N+](=O)[O-])cc1 (stereo partly drawn)
Ki [8]: 1.97 nM

SMILES: O=C(Cc1ccc(NC(=O)Cc2ccc(Nc3ncnc4c3ncn4C3O[C@H](CO)[C@@H](O)[C@H]3O)cc2)cc1)NCCNC(=S)Nc1cccc(N=C=S)c1 (stereo partly drawn)
Ki [8]: 0.867 nM

SMILES: COc1ccc(NC(=S)NCCNC(=O)Cc2ccc(NC(=O)Cc3ccc(Nc4ncnc5c4ncn5C4O[C@H](CO)[C@@H](O)[C@H]4O)cc3)cc2)cc1 (stereo partly drawn)
Ki [6]: 8.52 nM

SMILES: CCCn1c(=O)c2nc(-c3ccc(OCC(=O)NCCN=C(S)Nc4cccc(N=C=S)c4)cc3)[nH]c2n(CCC)c1=O
inhibition [11]: 49% | Ratio [4]: 144 | inhibition [12]: 67% | inhibition [7]: 94% | Ki [5]: 343 nM

SMILES: O=C(Cc1ccc(Nc2ncnc3c2ncn3C2O[C@H](CO)[C@@H](O)[C@H]2O)cc1)Nc1ccc(CC(=O)ON2C(=O)CCC2=O)cc1 (stereo partly drawn)
inhibition [2]: 44% | Ki [8]: 9.6 nM

SMILES: CCCn1c(=O)c2[nH]c(-c3ccc(OCC(=O)NCCNC(=O)Cc4ccc(NC(=S)Nc5ccc(N=C=S)cc5)cc4)cc3)nc2n(CCC)c1=O
Ki [8]: 25 nM

SMILES: O=C(Cc1ccc(NC(=O)Cc2ccc(Nc3ncnc4c3ncn4C3O[C@H](CO)[C@@H](O)[C@H]3O)cc2)cc1)NCCNC(=S)Nc1ccccc1F (stereo partly drawn)
Ki [8]: 6.75 nM

SMILES: Cc1ccc(NC(=S)NCCNC(=O)Cc2ccc(NC(=O)Cc3ccc(Nc4ncnc5c4ncn5C4O[C@H](CO)[C@@H](O)[C@H]4O)cc3)cc2)cc1 (stereo partly drawn)
Ki [8]: 3.72 nM

SMILES: O=C(Cc1ccc(NC(=O)Cc2ccc(Nc3ncnc4c3ncn4C3O[C@H](CO)[C@@H](O)[C@H]3O)cc2)cc1)NCC/N=C(\S)Nc1ccc(F)cc1 (stereo partly drawn)
Ki [8]: 8.71 nM

SMILES: O=C(Cc1ccc(NC(=O)Cc2ccc(Nc3ncnc4c3ncn4C3O[C@H](CO)[C@@H](O)[C@H]3O)cc2)cc1)NCCNC(=S)Nc1ccc(N=C=S)cc1 (stereo partly drawn)
Ki [8]: 0.469 nM

SMILES: O=C(Cc1ccc(Nc2ncnc3c2ncn3C2O[C@H](CO)[C@@H](O)[C@H]2O)cc1)ON1C(=O)CCC1=O (stereo partly drawn)
inhibition [2]: 21% | Ki [8]: 8.37 nM

SMILES: O=C(Cc1ccc(NC(=O)Cc2ccc(Nc3ncnc4c3ncn4C3O[C@H](CO)[C@@H](O)[C@H]3O)cc2)cc1)NCC/N=C(\S)Nc1c(F)c(F)c(F)c(F)c1F (stereo partly drawn)
Ki [6]: 1.64 nM

SMILES: CCCn1c(=O)c2nc(-c3ccc(OCC(=O)NCCN=C(S)Nc4ccc(N=C=S)cc4)cc3)[nH]c2n(CCC)c1=O
inhibition [2]: 29% | Ratio [4]: 48.6 | inhibition [14]: 63% | inhibition [7]: 73% | Ki [5]: 321 nM

SMILES: CCCn1c(=O)c2nc(-c3ccc(OCC(=O)NCCNC(=O)C/N=C(\S)Nc4ccc(N=C=S)cc4)cc3)[nH]c2n(CCC)c1=O
Ki [15]: 472 nM | inhibition [2]: 50% | Ratio [4]: 69

SMILES: O=C(Cc1ccc(NC(=O)Cc2ccc(Nc3ncnc4c3ncn4C3O[C@H](CO)[C@@H](O)[C@H]3O)cc2)cc1)NCCNC(=S)Nc1ccc(Br)cc1 (stereo partly drawn)
Ki [8]: 1.19 nM

SMILES: CCCn1c(=O)c2[nH]c(-c3ccc(OCC(=O)NCCNC(=O)CCCCCCC(=O)ON4C(=O)CCC4=O)cc3)nc2n(CCC)c1=O
Ki [9]: 23 nM

SMILES: O=C(CBr)NCCNC(=O)Cc1ccc(NC(=O)Cc2ccc(Nc3ncnc4c3ncn4C3O[C@H](CO)[C@@H](O)[C@H]3O)cc2)cc1 (stereo partly drawn)
Ki [15]: 202 nM | inhibition [2]: 38% | Ratio [4]: 76 | Ki [8]: 8.3 nM

SMILES: O=C(Cc1ccc(NC(=O)Cc2ccc(Nc3ncnc4c3ncn4C3O[C@H](CO)[C@@H](O)[C@H]3O)cc2)cc1)NCCN=C=S (stereo partly drawn)
Ki [8]: 4.5 nM | Ki [1]: 4.2 nM

Second part, the compound after the results:

Ki [1]: 10.1 nM
SMILES: CCCn1c(=O)c2[nH]c(-c3ccc(OCC(=O)NCCNC(=O)c4ccc(CBr)cc4)cc3)nc2n(CCC)c1=O

inhibition [2]: 15%
SMILES: CCCn1c(=O)c2nc(-c3ccc(OCC(=O)NCCNC(=O)c4ccc(CBr)cc4)cc3)[nH]c2n(CCC)c1=O

inhibition [7]: 0% | Ki [1]: 6.2 nM
SMILES: CCCn1c(=O)c2nc(-c3ccc(OCC(=O)NCCNC(=O)CCCCC(C)=O)cc3)[nH]c2n(CCC)c1=O

inhibition [2]: 32% | Ki [5]: 207 nM
SMILES: CCCn1c(=O)c2nc(-c3ccc(OCC(=O)NCCNC(=O)CCCCCCC(=O)ON4C(=O)CCC4=O)cc3)[nH]c2n(CCC)c1=O

Ki [8]: 33.2 nM
SMILES: CCCn1c(=O)c2nc(-c3ccc(OCC(=O)NCCN=C(S)Nc4ccc(OC)cc4)cc3)[nH]c2n(CCC)c1=O

Ki [9]: 0.3 nM
SMILES: CCCn1c(=O)c2[nH]c(-c3ccc(OCC(=O)NCCN)cc3)nc2n(CCC)c1=O [XANTHINE AMINE CONGENER]

inhibition [2]: 9%
SMILES: CCCn1c(=O)c2nc(-c3ccc(OCC(=O)NCCNC(=O)CNC(=O)CCCN4C(=O)C=CC4=O)cc3)[nH]c2n(CCC)c1=O

Ki [8]: 15.9 nM
SMILES: CCCn1c(=O)c2nc(-c3ccc(OCC(=O)NCCN=C(S)Nc4ccc([N+](=O)[O-])cc4)cc3)[nH]c2n(CCC)c1=O

inhibition [2]: 10%
SMILES: CCCn1c(=O)c2nc(-c3ccc(OCC(=O)ON4C(=O)CCC4=O)cc3)[nH]c2n(CCC)c1=O

inhibition [10]: 23% | Ratio [4]: 42 | Ki [5]: 105 nM
SMILES: CCCn1c(=O)c2nc(-c3ccc(OCC(=O)NCCNS(=O)(=O)c4cccc(S(=O)(=O)Cl)c4)cc3)[nH]c2n(CCC)c1=O

inhibition [7]: 0%
SMILES: CCCn1c(=O)c2nc(-c3ccc(OCC(=O)NCCNC(=O)CCC(=O)ON4C(=O)CCC4=O)cc3)[nH]c2n(CCC)c1=O

Ratio [13]: 3.95 | Ki [5]: 1450 nM | Ki [8]: 367 nM
SMILES: CCCn1c(=O)c2nc(-c3ccc(OCC(=O)NCCN=C(S)Nc4ccc(S(=O)(=O)[O-])cc4)cc3)[nH]c2n(CCC)c1=O.[Na+]

Ki [8]: 15.5 nM
SMILES: CCCn1c(=O)c2nc(-c3ccc(OCC(=O)NCCN=C(S)Nc4ccc(F)cc4)cc3)[nH]c2n(CCC)c1=O

inhibition [2]: 15% | Ki [8]: 37.8 nM
SMILES: CCCn1c(=O)c2nc(-c3ccc(OCC(=O)NCCNC(=O)CCCN4C(=O)C=CC4=O)cc3)[nH]c2n(CCC)c1=O

inhibition [2]: 3%
SMILES: CCCn1c(=O)c2nc(-c3ccc(OCC(=O)NCCNC(=O)CCSSc4ccccn4)cc3)[nH]c2n(CCC)c1=O

inhibition [2]: 16%
SMILES: CCCn1c(=O)c2nc(-c3ccc(OCC(=O)NCCNC(=O)CBr)cc3)[nH]c2n(CCC)c1=O

Ki [8]: 16.6 nM
SMILES: CCCn1c(=O)c2[nH]c(-c3ccc(OCC(=O)NCCNC(=S)Nc4ccc(C#N)cc4)cc3)nc2n(CCC)c1=O
